Results from ChEMBL document CHEMBL2390943, “Synthesis and preliminary evaluation steroidal antiestrogen-geldanamycin conjugates” (Bioorg Med Chem Lett, 2013).
pIC50: −log10 of the molar value.

What was measured:
[1] = molecular target: T1, Estrogen receptor (Homo sapiens) (UniProt P03372); assay: Relative binding affinity to estrogen receptor-alpha (unknown origin)
T1 sequence (whole entry): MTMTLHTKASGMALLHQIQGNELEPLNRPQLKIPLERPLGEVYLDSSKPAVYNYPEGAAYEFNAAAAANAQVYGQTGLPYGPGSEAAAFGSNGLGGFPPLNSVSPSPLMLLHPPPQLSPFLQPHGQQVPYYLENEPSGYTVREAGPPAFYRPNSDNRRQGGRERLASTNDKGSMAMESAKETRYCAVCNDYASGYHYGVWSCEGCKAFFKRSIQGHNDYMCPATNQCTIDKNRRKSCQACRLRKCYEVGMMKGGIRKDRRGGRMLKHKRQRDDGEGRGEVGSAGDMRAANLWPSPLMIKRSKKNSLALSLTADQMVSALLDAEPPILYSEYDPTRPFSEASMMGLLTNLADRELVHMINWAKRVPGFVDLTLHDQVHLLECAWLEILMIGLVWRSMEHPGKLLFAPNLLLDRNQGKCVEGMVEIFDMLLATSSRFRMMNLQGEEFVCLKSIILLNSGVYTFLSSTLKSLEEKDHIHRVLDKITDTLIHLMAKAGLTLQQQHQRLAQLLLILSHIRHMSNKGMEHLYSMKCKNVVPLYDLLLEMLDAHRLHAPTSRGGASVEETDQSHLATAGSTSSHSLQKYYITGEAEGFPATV

SK-BR-3 = assay: Antiproliferative activity against estrogen receptor deficient human SKBR3 cells after 72 hrs; format: functional, cell-based; details: SK-BR-3, 72 h
How it was run: (§1)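 Proliferation inhibition was measured in MCF-7 (ER-expressing) and SKBr3 (ER-lacking) human breast cancer cells. IC50 was taken as the concentration giving 50% inhibition.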

MCF7 [2] = assay: Antiproliferative activity against human MCF7 cells expressing estrogen receptor after 72 hrs; format: functional, cell-based; details: MCF7, 72 h; how it was run: as §1
MCF7 [3] = assay: Ratio of IC50 for estrogen receptor deficient human […] cells to IC50 for human MCF7 cells expressing estrogen receptor; format: functional

With `C#CCN(C)CCOc1ccc([C@H]2C[C@]3(C)[C@@H](O)CC[C@H]3[C@@H]3CCc4cc(O)ccc4[C@H]32)cc1` the RBA [1] was 39%.

`CO[C@H]1/C=C\C=C(/C)C(=O)NC2=CC(=O)C(NCCOCCOCCOCCc3cn(CN(C)CCOc4ccc([C@H]5C[C@]6(C)[C@@H](O)CC[C@H]6[C@@H]6CCc7cc(O)ccc7[C@H]65)cc4)nn3)=C(C[C@@H](C)C[C@H](OC)[C@H](O)[C@@H](C)/C=C(\C)[C@@H]1OC(N)=O)C2=O` (stereo in doubt) gave a pIC50 (SK-BR-3) of 7.39 and a pIC50 (MCF7 [2]) of 6.99.

`COc1cccc2c1C(=O)c1c(O)c3c(c(O)c1C2=O)C[C@@](O)(/C(CO)=N/NC(=O)c1ccc(OCCOCCOCCOCCOCc2cn(CCOCCOCCOCCN(C)CCOc4ccc([C@H]5C[C@]6(C)[C@@H](O)CC[C@H]6[C@@H]6CCc7cc(O)ccc7[C@H]65)cc4)nn2)cc1)C[C@@H]3O[C@H]1C[C@H](N)[C@H](O)[C@H](C)O1` was tested, and the “Ratio IC50” value (MCF7 [3]) was 7.

Work on `CO[C@@]12[C@H](COC(N)=O)C3=C(C(=O)C(C)=C(NCc4cn(CCOCCOCCOc5ccc([C@H]6C[C@]7(C)[C@@H](O)CC[C@H]7[C@@H]7CCc8cc(O)ccc8[C@H]76)cc5)nn4)C3=O)N1C[C@H]1[C@@H]2N1C` (stereo not given in full) yielded an RBA [1] of 7%.

`CO[C@H]1/C=C\C=C(/C)C(=O)NC2=CC(=O)C(NCCCCCNC(=O)c3ccc(CC4CCCCc5c(nnn5CCOc5ccc([C@H]6C[C@]7(C)[C@@H](O)CC[C@H]7[C@@H]7CCc8cc(O)ccc8[C@H]76)cc5)C4(F)F)cc3)=C(C[C@@H](C)C[C@H](OC)[C@H](O)[C@@H](C)/C=C(\C)[C@@H]1OC(N)=O)C2=O` (stereo in doubt) showed a pIC50 (MCF7 [2]) of 4.82.

In the case of `CO[C@H]1/C=C\C=C(/C)C(=O)NC2=CC(=O)C(NCc3cn(CCOc4ccc([C@H]5C[C@]6(C)[C@@H](O)CC[C@H]6[C@@H]6CCc7cc(O)ccc7[C@H]65)cc4)nn3)=C(C[C@@H](C)C[C@H](OC)[C@H](O)[C@@H](C)/C=C(\C)[C@@H]1OC(N)=O)C2=O` (stereo in doubt), the pIC50 (SK-BR-3) was 6.15 and the pIC50 (MCF7 [2]) was 5.94.

For `COC1=C2C[C@@H](C)C[C@H](OC)[C@H](O)[C@@H](C)/C=C(\C)[C@H](OC(N)=O)[C@@H](OC)/C=C\C=C(/C)C(=O)NC(=CC1=O)C2=O` [GELDANAMYCIN], the pIC50 (SK-BR-3) was 8.07 and the pIC50 (MCF7 [2]) was 8.01.
